Here are results for 31 compounds from ChEMBL document CHEMBL3120124, “Lead optimization of HMBA to develop potent HEXIM1 inducers” (Bioorg Med Chem Lett, 2014).

The target in series [1] is T1, Protein HEXIM1 (Homo sapiens) (UniProt O94992).
T1 sequence (whole entry): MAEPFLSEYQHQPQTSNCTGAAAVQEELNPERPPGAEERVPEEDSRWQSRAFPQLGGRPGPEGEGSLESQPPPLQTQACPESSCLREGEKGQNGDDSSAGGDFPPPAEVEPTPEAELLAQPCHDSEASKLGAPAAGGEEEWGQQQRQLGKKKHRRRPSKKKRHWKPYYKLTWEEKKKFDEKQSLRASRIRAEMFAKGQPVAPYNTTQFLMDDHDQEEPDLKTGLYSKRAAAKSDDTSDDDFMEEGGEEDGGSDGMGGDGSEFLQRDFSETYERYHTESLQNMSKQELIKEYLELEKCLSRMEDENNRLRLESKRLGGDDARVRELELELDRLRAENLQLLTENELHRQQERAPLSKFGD
As to the kind of experiment: Induction of HEXIM1 protein expression in human LNCAP cells at 100 uM after 24 hrs by Western blotting analysis relative to control. Format: cell-based. The gist of the method:
(§1)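 LNCaP prostate cancer cells were treated for 24 h with vehicle, HMBA (5 mM; positive control) or analog at 500 μM, and selected analogs also at 100 μM. HEXIM1 was assessed by Western blot of cell extracts using a HEXIM1 antibody, with β-actin as loading control. Band intensities were quantified by densitometry. Representative of three independent experiments.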

Series [2] concerns the target T1, Protein HEXIM1 (Homo sapiens). Nature of the series: Induction of HEXIM1 protein expression in human LNCAP cells after 24 hrs by Western blotting analysis. Format: cell-based. (In general: A western blot detects proteins with antibodies after separation by electrophoresis.)
Series [3] can be described thus: Solubility of the compound in water. It counts as physicochemical. The gist of the method: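 Aqueous solubility was judged by the absence of precipitation in LNCaP cell culture medium at 100 μM.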
Series [4] has as its target T1, Protein HEXIM1 (Homo sapiens). As to the kind of experiment: Induction of HEXIM1 protein expression in human LNCAP cells at 500 uM after 24 hrs by Western blotting analysis relative to control. Format: cell-based. The gist of the method: as §1
Series [5] shares this target. As to the kind of experiment: Induction of HEXIM1 protein expression in human LNCAP cells at 0.5 mM after 24 hrs by Western blotting analysis relative to control. It counts as cell-based. The procedure, abridged:
as §1

The target is the same in series [6]. As to the kind of experiment: Induction of HEXIM1 protein expression in human LNCAP cells at 1 mM after 24 hrs by Western blotting analysis relative to control. It counts as cell-based.
Series [7] shares this target. Nature of the series: Induction of HEXIM1 protein expression in human LNCAP cells at 5 mM after 24 hrs by Western blotting analysis relative to control. Format: cell-based.
Another series deals with LNCaP. As to the kind of experiment: Cytotoxicity against human LNCAP cells assessed as change in cell morphology at 500 uM. It counts as cell-based.
Series [8] deals with T1, Protein HEXIM1 (Homo sapiens). As to the kind of experiment: Induction of HEXIM1 protein expression in human LNCAP cells at 0.05 mM after 24 hrs by Western blotting analysis relative to control. Format: cell-based.
For series [9] the target is unchanged. As to the kind of experiment: Induction of HEXIM1 protein expression in human LNCAP cells at 0.1 mM after 24 hrs by Western blotting analysis relative to control. Format: cell-based.

Usually solubility stands for the concentration that dissolves in the medium under given conditions. With `CCCC(=O)NCCCCCCNC(=O)CCC`, the fold change (FC) in series [1] was 1.23; in series [4], 4.89. Besides, the Activity entry in series [2] was “Dose-dependent effect”. This compound also registered a solubility in series [3] greater than 100 µM.

In the case of `CC(=O)NCCCCCCNC(C)=O`, the fold change (FC) in [5] worked out at 8.15; in series [6] it was 23.6; in series [7], 2.21.

`CC(=O)N(C)CCCCCN(C)C(C)=O`: the fold change (FC) in series [4] worked out at 0.05.

On to `CN(C1CCC(N(C)S(C)(=O)=O)CC1)S(C)(=O)=O` (configuration not stated), for which the results for the fold change (FC) in series [1] and in [4] were 1.22 and 1.27, respectively. Moreover, the solubility in series [3] is greater than 100 µM.

In the case of `CN(CCCCCN(C)S(C)(=O)=O)S(C)(=O)=O`, in series [4], the fold change (FC) turned out to be 0.05.

Consider `CS(=O)(=O)NCC1CCC(CNS(C)(=O)=O)CC1` (configuration not stated), for which the fold change (FC) in series [4] was found to be 1.24.

In the case of `CC(=O)NCc1ccc(CNC(C)=O)cc1`, the fold change (FC) in series [4] is 0.4.

As to `CC(=O)NCCCCCCNC(=O)c1ccc(Cl)c([N+](=O)[O-])c1`, the fold change (FC) in series [4] is 0.08.

Consider `CCC(=O)NCCCCCCNC(=O)CC`, for which the fold change (FC) in [1] amounted to 1.34; in series [4], 4.45. Also, the Activity result in series [2] is “Dose-dependent effect”. In addition, in series [3], the solubility is greater than 100 µM.

For the compound `CS(=O)(=O)NC1CCC(NS(C)(=O)=O)CC1` (configuration not stated), the fold change (FC) in series [4] worked out at 0.67.

With `CN(CCCN(C)S(C)(=O)=O)S(C)(=O)=O`, the results for the fold change (FC) in series [1] and in series [4] were 0.67 and 2.86, respectively. For the same compound, the solubility in series [3] was greater than 100 µM.

For the compound `O=C(NCCCCCCNC(=O)c1ccccc1)c1ccccc1`, the fold change (FC) in series [4] was determined as 0.46.

With `CN(CC1CCC(CN(C)S(C)(=O)=O)CC1)S(C)(=O)=O` (configuration not stated), the fold change (FC) in series [1] was found to be 0.41; in series [4] it was 3.09. For the same compound, the solubility in series [3] is greater than 100 µM.

Turning to `CS(=O)(=O)NCCCCCNS(C)(=O)=O`, in series [4], the fold change (FC) is 0.22.

With `CC(=O)NCCCNC(C)=O`, the fold change (FC) in series [4] was determined as 0.68.

As to `CS(=O)(=O)NCCCNS(C)(=O)=O`, the fold change (FC) in [1] stood at 0.21; in series [4] it was 4.45. Also, in [3], the solubility was greater than 100 µM.

For the compound `CC(=O)NC1CCC(NC(C)=O)CC1` (configuration not stated), the fold change (FC) in [1] turned out to be 0.06; in [4], 1.88. In series [3], this compound returned a solubility greater than 100 µM.

On to `CC(=O)NCC1CCC(CNC(C)=O)CC1` (configuration not stated), for which the Activity result with LNCaP is given as “Toxic”. For the same compound, in series [4], the fold change (FC) came to 2.14.

Regarding `CC(=O)N(C)Cc1ccc(CN(C)C(C)=O)cc1`, the fold change (FC) in series [1] worked out at 3.8; in series [4], 2.2. The solubility in series [3] is greater than 100 µM.

As to `CC(=O)NCCCCCNC(C)=O`, the fold change (FC) in series [4] was 0.12.

In the case of `COc1ccc(C(=O)NCCCCCCNC(C)=O)cc1`, the Activity result with LNCaP was “Toxic”. Besides, in series [4], the fold change (FC) came to 1.93.

For `CC(=O)N(C)CCCCCCN(C)C(C)=O`, the fold change (FC) in series [4] is 0.25.

With `CN(CCCCCCN(C)S(C)(=O)=O)S(C)(=O)=O`, the fold change (FC) in series [1] was 1.55; in series [4], 0.97. The same compound gave a solubility in series [3] greater than 100 µM.

Turning to `CC(=O)N(C)C1CCC(N(C)C(C)=O)CC1` (configuration not stated), the fold change (FC) was found to be 0.43 in series [1] and 3.09 in series [4]. In [3], this compound gave a solubility greater than 100 µM.

For the compound `CC(=O)NCCCCCCNC(=O)Oc1ccc(-c2ccccc2)cc1`, the fold change (FC) came to 0.61 in [1] and 1.07 in [4]. Besides, in series [3], the solubility is greater than 100 µM.

Take `CN(Cc1ccc(CN(C)S(C)(=O)=O)cc1)S(C)(=O)=O`: the fold change (FC) in series [1] worked out at 2; in series [4] it was 1.39. The compound also registered a solubility in series [3] greater than 100 µM.

`CS(=O)(=O)NCc1ccc(CNS(C)(=O)=O)cc1`: in [4], the fold change (FC) worked out at 0.16.

Regarding `CC(=O)N(C)CCCN(C)C(C)=O`, the fold change (FC) in [4] was determined as 0.44.

In the case of `CS(=O)(=O)NCCCCCCNS(C)(=O)=O`, the fold change (FC) in series [4] was found to be 0.31.

In the case of `CC(=O)N(C)CC1CCC(CN(C)C(C)=O)CC1` (configuration not stated), the fold change (FC) in series [4] was 1.38.

Take `COc1ccc(CC(=O)NCCCCCCNC(C)=O)cc1`: the fold change (FC) in series [1] is 1.16; in [5], 26.6; in [8] it was 1.72; in [9] it was 12.6; in [4], 2.8. Also, the Activity result in series [2] was “Dose-dependent effect”. For the same compound, in [3], the solubility is greater than 100 µM.
